Assay results: ChEMBL document CHEMBL3826969, “Synthesis and anticancer potential of novel xanthone derivatives with 3,6-substituted chains” (Bioorg Med Chem, 2016)
The source made the active and inactive calls. The calls are words filed in the database; no cut-off is given here.

What was measured:
[1] = system: A549; assay: Induction of apoptosis in human A549 cells assessed as early apoptotic cells at 25 uM after 48 hrs by Annexin V-FITC/propidium iodide staining based flow cytometry (reference value: 0.5 %); format: functional
[2] = system: A549; assay: Induction of apoptosis in human A549 cells assessed as late apoptotic cells at 25 uM after 48 hrs by Annexin V-FITC/propidium iodide staining based flow cytometry (reference value: 1.2 %); format: functional
[3] = system: MDA-MB-231; assay: Cytotoxicity against human MDA-MB-231 cells assessed as cell growth inhibition after 48 hrs by MTT assay; format: functional, cell-based; conditions: MDA-MB-231, 48 h
In short: (§1)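 Cells seeded in 96-well plates (MDA-MB-231, A549, AsPC-1 5×10^3; PC-3 8×10^3; HCT116 1×10^4 per well), attached 24 h in RPMI-1640 with 10% fetal calf serum at 37°C, 5% CO2. Serially diluted compound (final 0–400 μM, DMSO <0.1%) added for 48 h; 5-FU positive control. MTT read at 560 nm, triplicate; viability = treated/vehicle mean OD.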

[4] = system: A549; assay: Induction of apoptosis in human A549 cells assessed as viable cells at 25 uM after 48 hrs by Annexin V-FITC/propidium iodide staining based flow cytometry (reference value: 98.2 %); format: functional; conditions: A549, 48 h, read-out: Activity
[5] = system: A549; assay: Cell cycle arrest in human A549 cells assessed as accumulation at S phase at 25 uM after 48 hrs by propidium iodide staining based flow cytometry (reference value: 9.3 %); format: functional
In short: (§2)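 A549 cells exposed 48 h to derivative (25 µM), collected, fixed overnight in 70% ethanol, then stained 30 min at room temperature with 50 µg/mL propidium iodide, 200 µg/mL RNase A and 0.3% Triton X-100. Flow cytometry gave sub-G1, G0/G1, S and G2/M fractions; profile from 3 independent experiments.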

[6] = system: A549; assay: Induction of apoptosis in human A549 cells assessed as necrotic cells at 25 uM after 48 hrs by Annexin V-FITC/propidium iodide staining based flow cytometry (reference value: 0.1 %); format: functional
[7] = system: A549; assay: Cell cycle arrest in human A549 cells assessed as accumulation at G2/M phase at 25 uM after 48 hrs by propidium iodide staining based flow cytometry (reference value: 23.4 %); format: functional; in short: as §2
[8] = system: A549; assay: Cell cycle arrest in human A549 cells assessed as accumulation at G0/G1 phase at 25 uM after 48 hrs by propidium iodide staining based flow cytometry (reference value: 68.1 %); format: functional; in short: as §2
[9] = system: ASPC1; assay: Cytotoxicity against human AsPC1 cells assessed as cell growth inhibition after 48 hrs by MTT assay; format: functional, cell-based; conditions: ASPC1, 48 h; in short: as §1
[10] = Cytotoxicity against human PC3 cells assessed as cell growth inhibition after 48 hrs by MTT assay; format: functional, cell-based; conditions: PC-3, 48 h; in short: as §1
[11] = system: A549; assay: Cytotoxicity against human A549 cells assessed as cell growth inhibition after 48 hrs by MTT assay; format: functional, cell-based; conditions: A549, 48 h; in short: as §1
[12] = Cytotoxicity against human HCT116 cells assessed as cell growth inhibition after 48 hrs by MTT assay; format: functional, cell-based; conditions: HCT-116, 48 h; in short: as §1
[13] = system: A549; assay: Cell cycle arrest in human A549 cells assessed as accumulation at S phase after 48 hrs by propidium iodide staining based flow cytometry (reference value: 9.3 %); format: functional
In short: (§3)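 A549 cells exposed 48 h to 25 µM xanthone derivative, fixed overnight in 70% ethanol, then stained 30 min at room temperature with 50 µg/mL propidium iodide, 200 µg/mL RNase A and 0.3% Triton X-100. Sub-G1, G0/1, S and G2/M fractions were measured by flow cytometry. Three independent experiments.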

[14] = system: A549; assay: Induction of apoptosis in human A549 cells assessed as increase in caspase 3/7 activity after 48 hrs by Caspase-Glo 3/7 assay relative to control; format: functional
In short: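 In duplicate, 8 × 10^3 A549 cells were treated with 25 µM compound for 48 h. Caspase-3/7 luminescence was read 1 h after adding the Caspase-Glo 3/7 substrate, with blank (medium plus reagent) subtracted. Fold increase = treated reading / control reading. Mean ± 1 SD.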

[15] = system: A549; assay: Cell cycle arrest in human A549 cells assessed as accumulation at G2/M phase after 48 hrs by propidium iodide staining based flow cytometry (reference value: 23.4 %); format: functional; in short: as §3
[16] = system: A549; assay: Induction of apoptosis in human A549 cells assessed as late apoptotic cells after 48 hrs by Annexin V-FITC/propidium iodide staining based flow cytometry (reference value: 1.2 %); format: functional
In short: (§4)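 2 × 10^5 A549 cells seeded and given 25 µM compound for 48 h. Cells were trypsinized and washed in ice-cold PBS. 1 × 10^5 cells were stained with Annexin V-FITC plus propidium iodide in binding buffer for 15 min at room temperature, diluted with binding buffer, kept on ice, and run on a flow cytometer. Quadrants: viable, early apoptotic, late apoptotic, necrotic.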

[17] = system: A549; assay: Cell cycle arrest in human A549 cells assessed as accumulation at G0/G1 phase after 48 hrs by propidium iodide staining based flow cytometry (reference value: 68.1 %); format: functional; in short: as §3
[18] = system: A549; assay: Induction of apoptosis in human A549 cells assessed as early apoptotic cells after 48 hrs by Annexin V-FITC/propidium iodide staining based flow cytometry (reference value: 0.5 %); format: functional; in short: as §4
[19] = system: A549; assay: Induction of apoptosis in human A549 cells assessed as necrotic cells after 48 hrs by Annexin V-FITC/propidium iodide staining based flow cytometry (reference value: 0.1 %); format: functional; in short: as §4
[20] = system: A549; assay: Induction of apoptosis in human A549 cells assessed as viable cells after 48 hrs by Annexin V-FITC/propidium iodide staining based flow cytometry (reference value: 98.2 %); format: functional; in short: as §4
[21] = system: A549; assay: Induction of apoptosis in human A549 cells assessed as increase in caspase 3/7 activity at 25 uM after 48 hrs by Caspase-Glo 3/7 assay relative to control; format: functional
In short: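 A549 cells (8×10^3) plated in duplicate in 96-well plates, treated 25 µM for 48 h. Caspase-Glo 3/7 luminescence read after 1 h with substrate; blank (medium plus reagent) subtracted; fold increase = treated/control reading; mean ± 1 SD.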

Compound: O=C(COc1ccc2c(=O)c3ccc(OCC(=O)N4CCOCC4)cc3oc2c1)N1CCOCC1
- Activity [1]: 0.5%
- Activity [2]: 0.7%
- IC50 [3]: > 400 µM
- viability at 25 µM [4]: 97.9%
- Activity [5]: 9.6%
- Activity [6]: 0.9%
- Activity [7]: 25.1%
- Activity [8]: 65.7%
- IC50 [9]: > 400 µM
- IC50 [10]: > 400 µM
- IC50 [11]: > 400 µM
- IC50 [12]: > 400 µM

Compound: CN1CCN(C(=O)COc2ccc3c(=O)c4ccc(OCC(=O)N5CCN(C)CC5)cc4oc3c2)CC1
- Activity [1]: 0.7%
- Activity [2]: 2.5%
- IC50 [3]: > 400 µM
- viability at 25 µM [4]: 94.1%
- Activity [5]: 10.1%
- Activity [6]: 2.7%
- Activity [7]: 24.2%
- Activity [8]: 66.4%
- IC50 [9]: > 400 µM
- IC50 [10]: > 400 µM
- IC50 [11]: > 400 µM
- IC50 [12]: > 400 µM

Compound: Cc1c(OCC(=O)N2CCOCC2)ccc2c(=O)c3ccc(OCC(=O)N4CCOCC4)cc3oc12
- Activity [1]: 0.9%
- Activity [2]: 0.4%
- IC50 [3]: > 400 µM
- viability at 25 µM [4]: 98.7%
- Activity [5]: 11.8%
- Activity [6]: 0.1%
- Activity [7]: 28%
- Activity [8]: 61%
- IC50 [9]: > 400 µM
- IC50 [10]: > 400 µM
- IC50 [11]: > 400 µM
- IC50 [12]: > 400 µM

Compound: O=c1[nH]cc(F)c(=O)[nH]1 [FLUOROURACIL]
- Activity [13]: 15.3%
- fold change (FC) [14]: 4.2
- IC50 [3]: 35.9 µM
- Activity [15]: 11.7%
- Activity [16]: 1%
- Activity [17]: 74.3%
- IC50 [9]: 98 µM
- IC50 [10]: 72.1 µM
- Activity [18]: 5.2%
- Activity [19]: 0.6%
- IC50 [11]: 39.9 µM
- Activity [20]: 93.2%
- IC50 [12]: 15.4 µM

Compound: Cc1c(OCC(=O)N2CC(C)CC(C)C2)ccc2c(=O)c3ccc(OCC(=O)N4CC(C)CC(C)C4)cc3oc12 (stereo not drawn)
- Activity [1]: 37.5%
- Activity [2]: 12.4%
- fold change (FC) [21]: 2.04
- IC50 [3]: 8.06 µM
- viability at 25 µM [4]: 49%
- Activity [5]: 6%
- Activity [6]: 1.1%
- Activity [7]: 15.5%
- Activity [8]: 78.9%
- IC50 [9]: 4.76 µM
- IC50 [10]: 6.18 µM
- IC50 [11]: 4.59 µM
- IC50 [12]: 6.09 µM

Compound: Cc1c(OCC(=O)N2C(C)CCCC2C)ccc2c(=O)c3ccc(OCC(=O)N4C(C)CCCC4C)cc3oc12 (stereo not drawn)
- Activity [1]: 7.3%
- Activity [2]: 9.8%
- fold change (FC) [21]: 3.45
- IC50 [3]: 7.31 µM
- viability at 25 µM [4]: 80.7%
- Activity [5]: 6.9%
- Activity [6]: 2.1%
- Activity [7]: 17.6%
- Activity [8]: 75.7%
- IC50 [9]: 7.1 µM
- IC50 [10]: 4.27 µM
- IC50 [11]: 10.6 µM
- IC50 [12]: 7.63 µM

Compound: Cc1c(OCC(=O)N2CC(C)OC(C)C2)ccc2c(=O)c3ccc(OCC(=O)N4CC(C)OC(C)C4)cc3oc12 (stereo not drawn)
- Activity [1]: 0.7%
- Activity [2]: 0.8%
- IC50 [3]: 385 µM
- viability at 25 µM [4]: 98.3%
- Activity [5]: 9.7%
- Activity [6]: 0.2%
- Activity [7]: 24%
- Activity [8]: 66.9%
- IC50 [9]: 116 µM
- IC50 [10]: 214 µM
- IC50 [11]: 295 µM
- IC50 [12]: 141 µM

Compound: Cc1c(OCC(=O)NCC2CCCO2)ccc2c(=O)c3ccc(OCC(=O)NCC4CCCO4)cc3oc12 (stereo not drawn)
- Activity [1]: 1.2%
- Activity [2]: 2.5%
- Activity [21]: inactive
- IC50 [3]: 98.4 µM
- viability at 25 µM [4]: 95.4%
- Activity [5]: 13.2%
- Activity [6]: 0.9%
- Activity [7]: 13%
- Activity [8]: 74.6%
- IC50 [9]: 78.7 µM
- IC50 [10]: 34.5 µM
- IC50 [11]: 27.5 µM
- IC50 [12]: 33.8 µM

Compound: CC1CCCC(C)N1C(=O)COc1ccc2c(=O)c3ccc(OCC(=O)N4C(C)CCCC4C)cc3oc2c1 (stereo not drawn)
- Activity [1]: 1.5%
- Activity [2]: 9.1%
- fold change (FC) [21]: 2.31
- IC50 [3]: 24.3 µM
- viability at 25 µM [4]: 87.7%
- Activity [5]: 9.8%
- Activity [6]: 1.1%
- Activity [7]: 33.5%
- Activity [8]: 57.4%
- IC50 [9]: 13.8 µM
- IC50 [10]: 6.68 µM
- IC50 [11]: 17.2 µM
- IC50 [12]: 15.7 µM

Compound: CCOC(=O)N1CCN(C(=O)COc2ccc3c(=O)c4ccc(OCC(=O)N5CCN(C(=O)OCC)CC5)c(C)c4oc3c2)CC1
- Activity [1]: 1.6%
- Activity [2]: 1.1%
- Activity [21]: inactive
- IC50 [3]: 64.5 µM
- viability at 25 µM [4]: 97.1%
- Activity [5]: 11.9%
- Activity [6]: 0.3%
- Activity [7]: 23.2%
- Activity [8]: 65.5%
- IC50 [9]: 34.1 µM
- IC50 [10]: 53.3 µM
- IC50 [11]: 84.9 µM
- IC50 [12]: 8.16 µM

Compound: O=C(COc1ccc2c(=O)c3ccc(OCC(=O)NCC4CCCO4)cc3oc2c1)NCC1CCCO1 (stereo not drawn)
- Activity [1]: 0.5%
- Activity [2]: 1.2%
- IC50 [3]: > 400 µM
- viability at 25 µM [4]: 96.5%
- Activity [5]: 9.5%
- Activity [6]: 1.8%
- Activity [7]: 26.3%
- Activity [8]: 64.6%
- IC50 [9]: > 400 µM
- IC50 [10]: 249 µM
- IC50 [11]: > 400 µM
- IC50 [12]: > 400 µM

Compound: Cc1c(OCC(=O)NC2CCCCC2C)ccc2c(=O)c3ccc(OCC(=O)NC4CCCCC4C)cc3oc12 (stereo not drawn)
- Activity [1]: 3.1%
- Activity [2]: 2.4%
- Activity [21]: inactive
- IC50 [3]: 11 µM
- viability at 25 µM [4]: 93.6%
- Activity [5]: 9.4%
- Activity [6]: 1%
- Activity [7]: 29.1%
- Activity [8]: 61.8%
- IC50 [9]: 15.4 µM
- IC50 [10]: 23.3 µM
- IC50 [11]: 22.3 µM
- IC50 [12]: 18.3 µM

Compound: Cc1c(OCC(=O)N2CCN(C)CC2)ccc2c(=O)c3ccc(OCC(=O)N4CCN(C)CC4)cc3oc12
- Activity [1]: 0.7%
- Activity [2]: 3.1%
- IC50 [3]: 257 µM
- viability at 25 µM [4]: 95.6%
- Activity [5]: 9%
- Activity [6]: 0.6%
- Activity [7]: 20.7%
- Activity [8]: 71.2%
- IC50 [9]: 97.8 µM
- IC50 [10]: 89.2 µM
- IC50 [11]: 181 µM
- IC50 [12]: 119 µM
